For 61 compounds, activation results are on record in PubChem BioAssay AID504383 (The Scripps Research Institute Molecular Screening Center, 2011).

Hit rate of the full screen: of about 2,500 compounds, about 1,200 (48%) were called active. So high a share suggests a set chosen from earlier hits. Some of the results follow. Unmarked numbers belong to inactive results.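 The calls were made as follows: active = mean activation above the low control average plus 3 SD, as set in the primary screen (cut at about 12% in these data); inactive = the rest.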

In this experiment the target is Troponin I, cardiac muscle (Homo sapiens) + Troponin T, cardiac muscle (Homo sapiens) + Troponin C, slow skeletal and cardiac muscles (Homo sapiens) (UniProt P19429+P45379+P63316). Put plainly: calcium sensitizers of cardiac thin filaments – biochemical, IANBD-TnC fluorescence, triplicate, confirmation (AID 504383).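 Also: 0% = DMSO at 0.472 mM calcium and 100% = DMSO at 2.9 mM calcium.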 To be noted: IANBD-labeled cardiac RTF, Ca2+ sensitivity fluorescence; at 7.2 µM; hits give high values; scaled from EC20 to saturating calcium; tested at EC20 calcium, 0.472 mM. The procedure, abridged: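 Material: labelled regulated thin filaments; Reagent: 0.472 mM calcium; Incubation: 15 min compound incubation with filaments at 25 °C; Detection: filament fluorescence intensity; Evaluation: fluorescence increase normalised to calcium controls; Benchmarks: low control EC20 calcium, high control EC100 calcium.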
As for `Oc1c(N=NC(=S)Nc2ccccc2F)c2ccccc2n1Cc1ccc(F)cc1`, the activation is 3.17%. The value for `CCc1ccccc1NC(=O)COc1ccc2c(=O)c(Oc3cc(C)ccc3C)coc2c1` was 2310% (active); that for `Cc1c(C=O)c2ccccn2c1C(=O)c1cccs1` was 6.64%; that for `COc1ccc(CCNC(=O)COC(=O)c2cc(=O)[nH]c3ccccc23)cc1` was 93% (active).

Turning to `CC1C2(C)OC(=N)C(C#N)(C(C)O2)C1(C#N)C#N` (stereo unspecified), the activation was 13.7% (active). Consider `CC(C)CCN1C(=O)c2cccc3c(N)ccc(c23)C1=O`, for which the activation is 15.7% (active). Take `O=C(NC(=S)NCC1CCCO1)C(c1ccccc1)c1ccccc1` (stereo unspecified): the activation is 12.2% (active). Turning to `CCOc1ccc(C2CC(c3c(O)c4ccccc4oc3=O)=NN2c2ccccc2)cc1OC` (stereo unspecified), the activation is 22.3% (active). Regarding `CCOC(=O)C1CCCN(C(=O)c2cccc(S(=O)(=O)N3CC(C)OC(C)C3)c2)C1` (stereo unspecified), the activation was -1.51%. In the case of `O=c1c2ccccc2cnn1Cc1n[nH]c(=S)n1-c1ccccc1Cl` it was 16.3% (active); in that of `CCN(CC)c1ccc(/C=C(\C#N)C(=O)NCc2ccccc2)cc1`, 60.6% (active); in that of `O=C(NCc1cccnc1)/C(=C\c1ccc(-c2ccc(Cl)c(Cl)c2)o1)S(=O)(=O)c1ccccc1`, 5.91%. The value for `CNc1ccccc1C(C)(C)c1cc(C)[nH]n1` was 28.3% (active); that for `CC1(C)CC(=O)C(C=Nc2ccc(C(=O)c3ccccc3)cc2N=CC2=C(O)CC(C)(C)CC2=O)=C(O)C1` was 5.75%. With `COc1ccc(-c2cc(C(F)(F)F)c3c(N)c(C(=O)NCCSC)sc3n2)cc1`, the activation was 5.88%. In the case of `O=C(Nc1ccc(Br)cc1)c1ccc(Br)c(S(=O)(=O)Nc2cccnc2)c1` it was 22.2% (active); in that of `CC(=O)Nc1ccc(Nc2c3c4c(cccc4n(C)c2=O)C(=O)c2ccccc2-3)cc1`, 26.1% (active). `O=C(O)c1cc(-c2ccc(/C=C3/SC(=S)N(Cc4ccccc4)C3=O)o2)ccc1Cl`: the activation was 5.81%. In the case of `N#C/C(=C\c1ccc(N2CCCCC2)o1)C(=O)Nc1cccc(Br)c1`, the activation is 5.9%. As to `Cc1ccc(C2C(C#N)=C(N)SC(N)=C2C#N)cc1`, the activation was 9.26%.

Turning to `O=C(Oc1ccc2c(c1)O/C(=C\c1ccncc1)C2=O)c1ccccc1`, the activation was 104% (active).

In the case of `CC(=O)Nc1ccccc1C(=O)C(=O)Nc1ccc(F)c(Cl)c1`, the activation was 7.61%.

Take `O=C(c1cc(Cl)ccc1O)N1CCN(S(=O)(=O)c2cccs2)CC1`: the activation was 683% (active). `CCOc1cc2c(cc1/C=C/c1noc(C)c1[N+](=O)[O-])OC(C)C2` (stereo unspecified): the activation is 330% (active). In the case of `C=CCn1c(=O)/c(=C/c2cc(OC)c(OC)c(OC)c2)s/c1=C(/C#N)c1nc2ccccc2n1C`, the activation is 8.61%. In the case of `O=c1c(/C=C(\O)c2ccc(F)cc2)nc2ccccc2n1-c1ccccc1` it was 6.91%; in that of `CC1=Nc2ccccc2/C1=C\c1nc(-c2ccc(F)cc2)oc1O`, 7.33%; in that of `CN1CCS/C1=C\C=C1/SC(=S)N(CC(=O)O)C1=O`, 12.1% (active).

For `O=C(c1ccccc1)c1ccncc1`, the activation is 5.78%.

For the compound `Cc1cccn2c(=O)c(/C=C3\SC(=S)NC3=O)c(NCCCN3CCOCC3)nc12`, the activation is 63.9% (active). For the compound `CN1CCN(CCOc2ccc(Cc3ccccc3)cc2)CC1`, the activation is 9.76%.

Regarding `COc1ccc(/C=[N+](\[O-])C2N(c3ccccc3)C(=S)SC2(C)C)cc1OC` (stereo unspecified), the activation is 5.83%. As to `CCOc1ccccc1C(=O)NN1C(=O)CCC1=O`, the activation is 23.7% (active). In the case of `COC(=O)C(C)n1cnc2c(nnn2Cc2ccc(Cl)cc2)c1=O` (stereo unspecified), the activation was 12.4% (active). Take `Fc1ccc(CNCc2ccc(Br)cc2)cc1`: the activation was 10.4%.

Consider `N#C/C(=C(/O)COC(=O)c1ccccc1O)c1nc2ccccc2s1`, for which the activation was 5.53%. As to `O=C(NCc1ccco1)c1cccc2c1C(=O)c1ccc(N3CCCC3)cc1S2(=O)=O`, the activation is 7.33%. As for `CCN(CC)c1ccc(/C=C(\C#N)C(=O)c2ccc(Br)cc2)cc1`, the activation was 3.52%. As for `CCN(CC)c1ccc(-c2sc(Nc3ccccc3)n[n+]2-c2ccc(F)cc2)cc1`, the activation was 18.7% (active). The value for `Cc1ccc2c(c1)N(CC(=O)N1CCCc3ccccc31)C(=O)C(C)O2` (stereo unspecified) was 21.6% (active); that for `O=C(Cn1cnc2ccccc2c1=O)c1ccc(Br)cc1` was 424% (active); that for `C[C@H]1COc2c(N3CCN(C)CC3)c(F)cc3c(=O)c(C(=O)O)cn1c23` was 6.23%. In the case of `Cc1cc(C)nc(NC(=O)c2ccc(Cl)c(Cl)c2)n1`, the activation was 12.3% (active). Consider `CC1CCCCC1NS(=O)(=O)CCNC(=O)c1ccccc1` (stereo unspecified), for which the activation was 1.54%. `CCN1CCc2c(sc(NC(=O)Nc3ccc(Cl)c(Cl)c3)c2C(N)=O)C1`: the activation was -0.7%. Consider `COC(=O)c1ccc(-c2ccc(F)cc2)nc1C`, for which the activation was -3.68%. In the case of `COc1ccc(-n2nc3c(N4CCC(C(=O)NCc5ccco5)CC4)nnc(C)c3c2C)cc1`, the activation is 4.51%.

For the compound `CCN(CC)c1ccc(/C=C(/C#N)C(=O)NCc2ccccc2)o1`, the activation is 3.76%. As for `O=C1OCC/C1=C\c1ccccc1O`, the activation was 3.58%.

Turning to `Cc1cccc(Nc2c([N+](=O)[O-])c(=O)oc3ccccc23)c1`, the activation was 23.2% (active). Regarding `O=C(c1ccccc1)c1ccc(O)cc1O`, the activation is 89.6% (active).

On to `CCOC(=O)c1ccc(-c2c(-c3ccc4c(c3)OCO4)noc2C)cc1F`, for which the activation is 12% (active). As for `N#C/C(=C\c1ccc(N2CCOCC2)o1)C(=O)NCC1CCCO1` (stereo unspecified), the activation is -0.28%. `Cn1nnc(NC(=S)NC(=O)/C=C/c2ccco2)n1`: the activation was 4.19%. Consider `COc1ccc(C(=O)c2sc3nc(C)cc(-c4cccs4)c3c2N)cc1`, for which the activation was 24.7% (active). As for `CN1CCN(c2ccc(-c3cccc(NC(=O)COc4ccccc4)c3)nn2)CC1`, the activation was 25% (active). `Cc1ccc(-c2nc(NC(=O)CSc3cc(C)c4ccccc4n3)ns2)cc1`: the activation was 4.39%. Regarding `CSc1nnc(-c2ccc(S(=O)(=O)N3CCCC3)cc2)n1C`, the activation is -0.41%.

For the compound `Cn1cccc1/C=C1/SC(=S)N(CC(=O)O)C1=O`, the activation is 176% (active). As for `CC(C)CC1C(C#N)=C(N)SC(N)=C1C#N`, the activation is 4.27%. `CN(C)S(=O)(=O)c1ccc2c(c1)/C(=C/c1cc3c([nH]1)CCCC3)C(=O)N2`: the activation is 18.2% (active).
